Bioassay records from PubChem.
Pf Dd2 growth = P. falciparum Dd2 growth inhibition; SYBR Green, 72 h; stronger effect = lower value; hit rate 2.3% among 94,000; activity change, % at 10 µM; AID 1159554; in the data active = activity change below about -80%; inconclusive = no clear call, values can overlap the other calls
KDM4C inh = inhibitors of human demethylase GASC-1 KDM4C | Q9H3R0 | GST-KDM4C 2-372, H3K9me3 peptide, LANCE TR-FRET | inhibition, % at 12.5 µM | hit rate 0.15% among 96,000 | AID 720574;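 active = mean replicate inhibition above about 25%, with at least 55% of replicates also reaching it, limit read from the data, passing the limit was not always enough; inconclusive = only one of those two conditions met; inactive = neither condition met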
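Material: GST-tagged GASC-1 (JMJD2C) catalytic fragment, aa 2-372. Input: enzyme final amount 10 nM. Medium: HEPES buffer, pH 7.5, plus ascorbate. Reagent: H3K9me3 peptide substrate, Fe(II), 2-oxoglutarate. Doses: single dose. Times: reaction 30 min RT, detection step 1 h RT. Measured by: LANCE TR-FRET. Evaluation: Fall in 671/618 emission ratio as inhibition.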
IDH1 R132H inh = inhibitors of human IDH1 R132H; O75874; hit rate 0.18% among 70,000; inhibition, % at 10 µM; AID 624101; IDH1 R132H reductase, diaphorase/resazurin fluorescence, 60 min; in the data active = inhibition above about 34%; inconclusive = no clear call, values can overlap the other calls; inactive = below about 11%;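 also: 0% = DMSO and 100% = no enzyme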
Target sequence (O75874 whole entry R132H): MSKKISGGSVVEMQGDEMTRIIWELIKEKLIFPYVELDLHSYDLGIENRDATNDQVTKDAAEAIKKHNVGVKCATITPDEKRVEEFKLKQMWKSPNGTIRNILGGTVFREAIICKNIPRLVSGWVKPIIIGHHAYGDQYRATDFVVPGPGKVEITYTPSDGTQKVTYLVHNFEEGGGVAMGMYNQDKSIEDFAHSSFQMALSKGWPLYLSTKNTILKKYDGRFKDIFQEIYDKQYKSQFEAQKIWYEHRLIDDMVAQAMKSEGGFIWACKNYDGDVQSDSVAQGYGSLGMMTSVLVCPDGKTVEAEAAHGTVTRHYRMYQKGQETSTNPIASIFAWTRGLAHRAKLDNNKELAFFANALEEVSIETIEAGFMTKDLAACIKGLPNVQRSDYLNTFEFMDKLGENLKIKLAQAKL
T cruzi growth-1 = inhibitors of T. cruzi proliferation. T. cruzi beta-gal in NIH3T3, GalScreen luminescence, 90 h. inhibition, % at 8.34 µM. hit rate 5.9% among 77,000;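 active = mean inhibition above about 93%, with at least 55% of replicates each passing it, limit read from the data, passing the limit was not always enough; inconclusive = only one of those two conditions holds; inactive = neither condition holds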
T cruzi growth-2 = blocks T. cruzi growth in NIH3T3 host cells | inhibition, % at 8.35 µM | AID 651739 | hit rate 72% among 5,600 | T. cruzi beta-gal in NIH3T3, GalScreen luminescence, 90 h | shares compounds with T cruzi growth-1;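 active = mean replicate inhibition above about 95% and at least 55% of replicates individually reaching it, limit read from the data; inconclusive = only one of the two criteria is met; inactive = neither criterion is met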
T cruzi growth-3 = inhibitors of T. cruzi proliferation | shares compounds with T cruzi growth-1 | T. cruzi beta-gal in NIH3T3, GalScreen luminescence, 90 h | inhibition, % at 2.09 µM | hit rate 21% among 5,600 | AID 651740;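 active = mean inhibition above about 95%, with at least 55% of replicates also reaching it, limit read from the data; inconclusive = meets just one of the two conditions; inactive = meets neither condition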;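 also: plate controls were neutral control median for no effect and positive control median for full effect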
NIH3T3 tox = cytotoxicity in mouse NIH/3T3 fibroblasts. shares compounds with T cruzi growth-1. NIH/3T3 viability, CellTiter-Glo ATP luminescence, 90 h. cytotoxicity (signal decrease), % at 8.35 µM. hit rate 14% among 5,600. AID 651742;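 active = mean signal decrease across replicates above about 35% based on untreated-well scatter, with enough replicates individually passing, limit read from the data; inconclusive = no rule stated though some were filed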;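 also: 0% = median of neutral control wells and 100% = median of positive control wells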
NIH3T3 tox 2 = NIH/3T3 (mouse) viability loss; shares compounds with T cruzi growth-1; NIH/3T3 viability, CellTiter-Glo ATP luminescence, 90 h; inhibition, % at 24.9 µM; hit rate 56% among 5,600; AID 651744;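 active = mean loss of cell viability signal at or above a set limit, and enough replicates individually reaching it; inconclusive = meets only the mean limit or only the replicate share; inactive = meets neither condition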;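 also: 0% = median of neutral control wells and 100% = median of positive control wells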
* marks the source's active call; other numbers are inactive results; ? = inconclusive; · = no result given; ! = not confirmed by another sample. Most compounds without a hit are left out; they make up all but 5.8% or so of the library.

SMILES | Pf Dd2 growth | KDM4C inh | IDH1 R132H inh | T cruzi growth-1 | T cruzi growth-2 | T cruzi growth-3 | NIH3T3 tox | NIH3T3 tox 2
C[C@@H]1CN([C@H](C)CO)S(=O)(=O)c2ccc(C#CC(C)(C)O)cc2O[C@@H]1CN(C)Cc1ccc(-c2ccccc2)cc1 | -63 | 1 | · | 125* | 83 | 110* | 45* | 107*
O=C(Nc1cccc(F)c1)N[C@@H]1CC[C@@H](CCNS(=O)(=O)c2cccc(Cl)c2)O[C@H]1CO | 7 | -2 | -1 | 26 | · | · | · | ·
O=[N+]([O-])c1nn(-c2ccc(Cl)cc2)n(O)c1=NCc1ccccn1 | · | · | 0 | · | · | · | · | ·
C[C@H]1CN([C@@H](C)CO)C(=O)c2cc(/C=C/c3ccccc3)cnc2O[C@@H]1CN(C)C(=O)Nc1ccccc1F | -71 | -2 | -2 | 126* | 108* | 107* | -2 | 14
COc1ccc(S(=O)(=O)N(C)CC(=O)Nc2cccc(C(F)(F)F)c2)cc1Cl | · | · | 0 | · | · | · | · | ·
C[C@H]1CN([C@@H](C)CO)C(=O)c2cccc(NC(=O)Nc3ccccc3)c2O[C@@H]1CN(C)Cc1ccc(Oc2ccccc2)cc1 | -40 | · | 1 | 81 | · | · | · | ·
C[C@@H]1CN([C@@H](C)CO)C(=O)c2cc(N(C)C)ccc2O[C@@H](C)CCCCO[C@@H]1CN(C)Cc1ccc2c(c1)OCO2 | -30 | 4 | · | 101*! | ? | -25 | 0 | 11
N#C[C@H]1[C@H](c2ccc(C#CC3CCCC3)cc2)[C@H](CO)N1C(=O)Nc1ccc(F)cc1 | -30 | 1 | · | 103* | 106* | 76 | 4 | 105*
C[C@@H]1CN([C@H](C)CO)C(=O)c2cc(NS(C)(=O)=O)ccc2O[C@@H](C)CCCCO[C@@H]1CN(C)Cc1ccc(C(F)(F)F)cc1 | -52 | -1 | -3 | 67 | · | · | · | ·
C[C@H]1CN([C@@H](C)CO)S(=O)(=O)c2ccc(/C=C/c3ccccc3)cc2O[C@H]1CN(C)C(=O)c1ccncc1 | 5 | -7 | 0 | 106* | 109* | 86 | 44* | 70*
COc1ccc(NC(=O)Nc2ccc3c(c2)C(=O)N([C@@H](C)CO)C[C@@H](C)[C@H](CN(C)CC2CCCCC2)OCCCC[C@@H](C)O3)cc1 | -73 | 0 | · | ? | 98* | 59 | 15 | 104*
CC(C)C#Cc1ccc([C@@H]2[C@@H](CO)N3CCCCN(CC4CC4)C[C@@H]23)cc1 | 4 | 0 | · | ? | 95* | 73 | ? | 106*
CS(=O)(=O)N1[C@H](CO)[C@@H](c2ccc(C#CC3CCCC3)cc2)[C@@H]1C#N | -3 | -4 | · | 89 | · | · | · | ·
CO[C@H]1CN(C)C(=O)c2cc(NC(=O)C3CC3)ccc2OC[C@H](C)N(C(=O)c2ccncc2)C[C@@H]1C | 1 | 4 | 1 | 38 | · | · | · | ·
Cc1ccc(S(=O)(=O)N(C)C[C@H]2OCCCC[C@H](C)Oc3ccc(NS(=O)(=O)c4ccc(Cl)cc4)cc3C(=O)N([C@@H](C)CO)C[C@@H]2C)cc1 | -59 | 1 | 2 | 93* | 109* | 107* | -31 | -29
CO[C@@H]1CN(C)C(=O)c2ccc(NC(=O)c3ccc(-c4ccccc4)cc3)cc2OC[C@H](C)NC[C@@H]1C | ? | -4 | 0 | -10 | · | · | · | ·
C[C@@H]1CN([C@H](C)CO)C(=O)c2cc(-c3ccccc3)cnc2O[C@H]1CN(C)C | 4 | 3 | 2 | ? | 100* | -26 | 5 | 20
C[C@@H]1CCCCO[C@@H](CN(C)CC2CC2)[C@H](C)CN([C@@H](C)CO)C(=O)c2cc(NC(=O)Nc3ccc4c(c3)OCO4)ccc2O1 | -52 | 1 | 8 | 10 | · | · | · | ·
CN(C)CC(=O)N1CCCCN2[C@@H](CO)[C@@H](c3ccc(/C=C/c4ccccc4)cc3)[C@@H]2C1 | -78 | 0 | · | 102* | 99* | 113* | 120* | 104*
CC(C)CC#Cc1ccc2c(c1)O[C@@H](CN(C)C(=O)c1ccccc1F)[C@@H](C)CN([C@@H](C)CO)S2(=O)=O | -70 | -2 | -7 | ? | 96* | 95 | 18 | 106*
COCC#Cc1ccc([C@@H]2[C@@H](CO)N3CCCCN(C(=O)CN(C)C)C[C@@H]23)cc1 | 21 | -1 | · | 99* | 6 | -13 | -9 | -12
C[C@@H]1CCCCO[C@H](CN(C)C(=O)Nc2ccc(C(F)(F)F)cc2)[C@@H](C)CN([C@H](C)CO)C(=O)c2cc(NC(=O)Nc3ccc(C(F)(F)F)cc3)ccc2O1 | -2 | 0 | -2 | 103* | 101* | ? | 1 | 16
C[C@@H]1CN([C@H](C)CO)C(=O)c2cccc(NC(=O)NC3CCCCC3)c2O[C@@H]1CN(C)Cc1ccc2c(c1)OCO2 | -28 | 0 | · | 12 | · | · | · | ·
COc1ccc(S(=O)(=O)N(C)C[C@H]2Oc3cc(C4=CCCC4)ccc3S(=O)(=O)N([C@@H](C)CO)C[C@@H]2C)cc1 | -59 | -1 | 0 | 57 | · | · | · | ·
N#C[C@@H]1[C@@H](c2ccc(C3=CCCCC3)cc2)[C@@H](CO)N1C(=O)NC1CCCCC1 | 11 | 1 | · | 98* | 104* | 63 | 54* | 64*
SMILES | Pf Dd2 growth | KDM4C inh | IDH1 R132H inh | T cruzi growth-1 | T cruzi growth-2 | T cruzi growth-3 | NIH3T3 tox | NIH3T3 tox 2
COc1ccc(NC(=O)Nc2ccc3c(c2)C(=O)N([C@@H](C)CO)C[C@H](C)[C@H](CN(C)C(=O)Nc2ccc(OC)cc2)OCCCC[C@@H](C)O3)cc1 | -71 | 2 | 0 | · | · | · | · | ·
COc1cccc(C(=O)Nc2ccc3c(c2)C(=O)N(C)[C@@H]2CC[C@@H](CC(=O)NCCCN4CCOCC4)O[C@H]2CO3)c1 | · | -3 | · | -59 | · | · | · | ·
CC=Cc1ccc2n(c1=O)C[C@@H]1[C@@H](CO)[C@H](C(=O)Nc3ccc(-c4ccccc4)cc3)[C@H]2N1C(=O)CC (mixture of isomers) | · | -3 | · | 135* | 103* | 13 | 24 | 48*
CCC(=O)NC[C@@H]1[C@H](c2ccc(-c3cccc(F)c3)cc2)[C@@H](CO)N1C(=O)CC | 1 | -1 | · | 101* | -41 | -73 | -35 | -30
C[C@@H]1CN([C@H](C)CO)S(=O)(=O)c2ccc(C#CCN(C)C)cc2O[C@@H]1CN(C)Cc1ccccc1 | -32 | 7 | 0 | 59 | · | · | · | ·
Cc1cccc(-c2ccc([C@H]3[C@H](CO)N4CCCCN(C(=O)c5cccnc5)C[C@@H]34)cc2)c1 | 27 | -1 | · | 116* | 102* | 42 | 39* | 32*
Cc1cc(C(=O)Nc2cccc3c2O[C@H](CN(C)Cc2ccc(C(=O)Nc4ccccc4N)cc2)[C@H](C)CN([C@H](C)CO)C3=O)n(C)n1 | -60 | 2 | · | 103* | -49 | -59 | -10 | -13
COc1ccc(S(=O)(=O)Nc2ccc3c(c2)C(=O)N([C@@H](C)CO)C[C@H](C)[C@@H](CN(C)S(=O)(=O)c2ccc(OC)cc2)OCCCC[C@H](C)O3)cc1 | -78 | -3 | 2 | ? | 104* | 53 | 19 | -2
C[C@@H]1CN([C@H](C)CO)C(=O)c2cccc(NC(=O)c3ccncc3)c2O[C@H]1CN(C)CC1CC1 | -12 | 1 | 1 | 48 | · | · | · | ·
